Assay outcomes deposited in PubChem BioAssay by The Scripps Research Institute Molecular Screening Center.
M4 antag: CHRM4 antagonism in calcium assay | inhibition, % at 3 µM | 360,000 tested, 0.73% active | P08173 | CHO-hM4 cells, ACh EC80, Fluo-8 calcium fluorescence | AID 624125;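 active means inhibition above its plate's cutoff, the mean inhibition of sample wells plus 3 SD, cut at about 27% in these data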;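 further: 0% = acetylcholine EC80 with DMSO and 100% = DMSO without agonist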
M5 ag: CHRM5 agonism in calcium assay | CHO-K1 hM5 cells, Fluo-8 calcium fluorescence; 0% DMSO wells, 100% maximal acetylcholine response | AID 624037 | P08912 | 360,000 tested, 0.19% active | activation, % at 3 µM;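 active means activation above the run's mean over test compounds plus 3 SD, cut at about 23% in these data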;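 further: signal is peak over basal fluorescence ratio across the kinetic read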
Target sequence (P08912 whole entry, looked up): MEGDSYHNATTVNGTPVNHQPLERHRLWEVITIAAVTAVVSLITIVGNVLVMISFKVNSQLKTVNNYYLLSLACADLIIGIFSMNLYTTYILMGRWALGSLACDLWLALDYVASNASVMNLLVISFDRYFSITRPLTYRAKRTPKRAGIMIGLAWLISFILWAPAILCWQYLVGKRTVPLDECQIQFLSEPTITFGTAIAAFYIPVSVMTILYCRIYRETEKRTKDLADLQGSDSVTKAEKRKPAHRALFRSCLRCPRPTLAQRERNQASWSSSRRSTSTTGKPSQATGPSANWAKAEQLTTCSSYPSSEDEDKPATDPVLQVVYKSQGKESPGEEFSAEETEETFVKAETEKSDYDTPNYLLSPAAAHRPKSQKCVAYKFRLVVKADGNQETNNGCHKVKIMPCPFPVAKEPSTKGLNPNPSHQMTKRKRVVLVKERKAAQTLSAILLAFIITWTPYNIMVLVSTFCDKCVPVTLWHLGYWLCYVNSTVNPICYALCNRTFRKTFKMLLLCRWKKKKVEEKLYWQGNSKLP
CHRM4 PAM: CHRM4 positive allosteric modulation; CHO-K1 hM4/Gqi5, Fluo-8 calcium fluorescence, ACh EC20; 0% = ACh EC20, 100% = maximal ACh; 360,000 tested, 0.4% active; activation, % at 3 µM; AID 624126; P08173;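 active means activation above its plate's cutoff, the mean activation of sample wells plus 3 SD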
M5 antag: CHRM5 antagonism in calcium assay. CHO-hM5 cells, Fluo-8 calcium fluorescence, ACh EC80. AID 624040. 360,000 tested, 0.59% active. inhibition, % at 3 µM. P08912;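 active means inhibition above a per-plate cutoff, the mean of that plate's test compounds plus 3 SD, cut at about 27% in these data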;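 further: 0% = acetylcholine EC80 with DMSO and 100% = DMSO without agonist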
M5 PAM: CHRM5 positive allosteric modulation. P08912. AID 624038. CHO-K1 hM5, Fluo-8 calcium, ACh EC20 PAM; 0% = ACh EC20, 100% = ACh EC100. activation, % at 3 µM. 360,000 tested, 0.3% active;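 active means activation above the run cutoff, the mean activation of all test compounds plus 3 SD, cut at about 18% in these data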
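Assay system – human M5 receptor in CHO-K1 cells · Read-out – % activation, ACh-normalized · Technique – Fluo-8 calcium fluorescence · Dosing – single-point, 3 µM nominal · Incubation – Fluo-8 loading 80 min at 37 °C plus 30 min room temperature · Repeats – singlicate, one well per test compound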
M4 ag: agonists of human muscarinic M4 receptor (CHRM4). P08173. 360,000 tested, 0.14% active. CHO-K1 hM4/Gqi5, Fluo-8 calcium fluorescence; vehicle 0%, full acetylcholine response 100%. activation, % at 3 µM. AID 624127;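 active means activation above the run mean over all test wells plus 3 SD, cut at about 32% in these data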;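 further: peak over basal fluorescence ratio per well then scaled between controls; 0% = DMSO wells and 100% = acetylcholine at EC100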
Numbers without * were called inactive. Only some compounds are listed: those with a hit (about 1.9% of all), similar ones and a draw of the others.

SMILES	M4 antag	M5 ag	CHRM4 PAM	M5 antag	M5 PAM	M4 ag
O=C1COc2ccc(NC(=O)c3ccccc3C(=O)O)cc2N1	12	-4	3	18	-9	0
Cc1c(N=NC2=C(O)CC(C)(C)CC2=O)cc2c(c1[N+](=O)[O-])C(C)(C)CC2(C)C	-6	4	-4	-24	23*	1
Cc1ccc(NC2CCCN(C(=O)c3ccccc3-c3ncc[nH]3)C2)cc1C (centres undefined)	-2	-1	-2	7	-3	0
CCCCn1c(=O)[nH]c2nc3cc(N)ccc3nc2c1=O	22	22	-24	16	-11	57*
Cc1ccnc2nc(C(=O)NC3=NCCS3)nn12	-21	-3	26*	-6	-2	2
CC(=O)Nc1ccc(C(=O)Nc2cc(C)on2)cc1	28*	-2	-13	0	-2	-1
NC(=O)c1ccnc2c(O)cccc12	2	1	9	-1	-2	3
O=C(O)c1ccc(N2C(=O)CSC2=S)cc1	-12	0	-4	13	-4	7
COc1cc(/C=C2/C(=O)CNC2=O)ccc1O	1	1	2	-3	6	0
CCOc1ccc(C(=O)NCC(=O)NCC(c2ccccc2OC)N2CCCC2)cc1 (centres undefined)	0	-11	-3	3	-8	0
Oc1ccc(Nc2nc(-c3ccc(O)cc3)cs2)cc1	-2	1	34*	0	12	0
Cc1ccccc1-c1cc2c(c3c1ccn3C)C1CCC2C1 (centres undefined)	-5	4	-3	-5	-3	-1
COc1cc(CNCc2ccc(OC)cc2OC)cc(OC)c1	-7	4	-5	1	4	8
CCN(CC)c1ccc(/C=C(\C#N)C(N)=O)cc1	-5	-4	-3	0	1	2
COc1ccc(Cl)cc1NS(=O)(=O)c1cccc(C(=O)NC2CCN(Cc3ccccc3)CC2)c1	32*	0	-14	19	-5	8
Cc1ccc(-c2nn(CCC(=O)O)cc2/C=C\C(=O)c2ccc(Br)cc2)cc1	-16	-3	19*	-1	23*	1
CCOc1ccc(NC(=O)c2cccc(-n3cnnn3)c2)cc1	27*	0	21	3	-2	2
Cc1ccc(NC(=O)C2C3CCC(O3)C2C(=O)O)c(Br)c1 (centres undefined)	-4	4	6	-5	19*	1
C=C(C)COc1ccc(-c2ncnc(C(F)(F)F)c2-c2ccccc2)c(O)c1	27*	-6	-12	17	-14	3
CC(=O)N1CCN(S(=O)(=O)c2cccc(C(=O)NC3CCCC(C)C3C)c2)CC1 (centres undefined)	-12	-1	1	12	-1	1
c1ccc(NCC2OCc3ccccc3CO2)cc1	18	-2	14	3	8	5
CCCCN(C(=O)CSc1nnc(Nc2ccccc2)s1)c1c(N)n(CCC)c(=O)[nH]c1=O	-8	2	6	2	5	0
CCOc1cc(N(CC)CC)ccc1/C=C(/C#N)c1nc2ccccc2[nH]1	3	-1	-6	-2	-11	6
COc1ccc(OC)c(S(=O)(=O)n2nnc3ccccc32)c1	10	-1	2	-1	2	0
O=C(Nc1cccn(Cc2ccc(F)cc2)c1=O)NC1CCCCC1	2	1	-6	2	-3	2
SMILES	M4 antag	M5 ag	CHRM4 PAM	M5 antag	M5 PAM	M4 ag
CC(=O)N1CCc2cc(S(=O)(=O)NC(CC(C)C)C(=O)N3CCc4ccccc4C3)ccc21 (centres undefined)	29*	-5	32*	1	-3	1
O=C(C[C@H]1CC[C@H]2[C@@H](COC[C@@H](O)CN2S(=O)(=O)c2ccc(F)cc2)O1)N[C@@H]1CCN(Cc2ccccc2)C1	-3	-2	11	5	4	1
O=C(Nc1ccc(Cl)cc1)C(Cl)C(=O)c1ccccc1 (centres undefined)	26*	-3	-20	8	6	7
N#C/C(=C\c1ccccn1)c1nc2ccccc2s1	18	44*	-10	17	-20	20
CCCC(=O)NC(=S)Nc1ccc(S(=O)(=O)Nc2ccc(OCC)cc2)cc1	-3	25*	7	6	3	17
Cc1nnsc1-c1nc2ccccc2n1C(CCc1ccccc1)c1nc2ccccc2[nH]1 (centres undefined)	-2	1	-6	8	-10	9
CCc1nc2ccc(C(=O)N3CCN(C(C)=O)CC3)cn2c1N(CC)C(=O)NCCc1ccccc1	-5	0	-2	-2	-2	1
CC(NC(=O)CNC(=O)c1ccc2c(c1)OCO2)c1ccc(S(N)(=O)=O)cc1 (centres undefined)	14	0	1	21	-2	2
Cc1ccc(C2(C)NC(=O)N(CC(=O)NC(C)c3ccccc3)C2=O)cc1 (centres undefined)	2	-4	7	10	-1	2
CCc1cc(=O)oc2cc(C)cc(OCC(=O)NC(Cc3c[nH]c4ccc(O)cc34)C(=O)O)c12 (centres undefined)	-20	3	21*	-3	3	0
COc1ccnc(Oc2ccccc2)c1C(=O)N/C=N/OCc1ccc(F)cc1Cl	20	6	-13	14	-16	35*
COC(=O)C1=C(N)Oc2cc(C)n(C)c(=O)c2C1c1ccc(Cl)c(Cl)c1 (centres undefined)	-3	0	-5	-2	-6	1
CCOC(=O)Cc1csc(NC(=O)COc2ccc(N(C)S(=O)(=O)c3ccc(C)cc3)cc2)n1	4	-4	-11	8	-48	12
Cc1ccccc1N1CC(=O)N(c2ccccc2C)CC1=O	9	-2	20*	-8	-5	2
O=C(NCc1cccnc1)Nc1cccc([N+](=O)[O-])c1	-3	-5	-1	28*	-11	1
CNCCCC1Sc2ccccc2Oc2ccccc21 (centres undefined)	8	-14	-11	13	-36	4
C=CCC[C@H](Cc1ccc(F)cc1)C(=O)OC[C@@H](Cc1c[nH]c2ccccc12)NC(=O)[C@H](CC=C)CC(=O)N(CCO)Cc1ccccc1	45*	3	-3	15	-15	10
COc1cccc(CNc2nc(NCC3CC3)nc3ccsc23)c1	8	4	-13	31*	-16	21
CN1CCC2(CC1)N=C(c1ccc(F)cc1)C(=S)N2C(=O)c1ccccc1	-1	-8	6	40*	-19	2
